Reference: ChEMBL document CHEMBL1129038, “Studies on selectin blocker. 1. Structure-activity relationships of sialyl Lewis X analogs” (J Med Chem, 1996)

Tests used:
[1] = biological target: T1, E-selectin (Homo sapiens, UniProt P16581); test: Inhibitory activity against human chimeric E-selectin-Ig
T1 sequence (P16581 whole entry): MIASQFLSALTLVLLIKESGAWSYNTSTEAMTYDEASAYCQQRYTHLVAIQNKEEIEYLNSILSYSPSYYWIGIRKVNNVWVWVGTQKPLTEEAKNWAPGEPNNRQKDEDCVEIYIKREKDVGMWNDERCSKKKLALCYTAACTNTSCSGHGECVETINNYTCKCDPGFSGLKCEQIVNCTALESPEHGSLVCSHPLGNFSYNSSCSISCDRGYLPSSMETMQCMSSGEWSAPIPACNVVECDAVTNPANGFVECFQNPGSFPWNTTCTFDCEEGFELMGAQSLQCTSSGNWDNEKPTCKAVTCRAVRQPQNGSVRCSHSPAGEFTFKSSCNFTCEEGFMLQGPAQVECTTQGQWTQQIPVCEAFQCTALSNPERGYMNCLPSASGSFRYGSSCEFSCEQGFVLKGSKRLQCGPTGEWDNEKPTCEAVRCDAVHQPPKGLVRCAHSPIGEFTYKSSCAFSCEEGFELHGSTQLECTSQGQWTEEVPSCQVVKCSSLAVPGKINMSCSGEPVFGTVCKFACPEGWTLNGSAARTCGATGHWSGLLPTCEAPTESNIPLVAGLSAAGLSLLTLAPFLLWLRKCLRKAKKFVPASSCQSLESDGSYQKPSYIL
Outline: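 Competitive ELISA. sLeX-pentaceramide was adsorbed at 100 pmol per well and blocked with 5% BSA-PBS. E-selectin-Ig fusion (lectin, EGF and two complement regulatory repeats on human IgG1 hinge/CH2/CH3; cDNA from HUVEC mRNA) was precomplexed 30 min with biotin-anti-human IgG(Fc)/streptavidin-alkaline phosphatase. Compound at 100, 25, 6.25 or 1.56 µM final was preincubated with the complex 30 min, then 37 °C for 45 min. pNPP read at 405 nm; duplicates.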

[2] = biological target: T2, L-selectin (Homo sapiens, UniProt P14151); test: Inhibitory activity against human chimeric L-selectin-Ig
T2 sequence (P14151 whole entry): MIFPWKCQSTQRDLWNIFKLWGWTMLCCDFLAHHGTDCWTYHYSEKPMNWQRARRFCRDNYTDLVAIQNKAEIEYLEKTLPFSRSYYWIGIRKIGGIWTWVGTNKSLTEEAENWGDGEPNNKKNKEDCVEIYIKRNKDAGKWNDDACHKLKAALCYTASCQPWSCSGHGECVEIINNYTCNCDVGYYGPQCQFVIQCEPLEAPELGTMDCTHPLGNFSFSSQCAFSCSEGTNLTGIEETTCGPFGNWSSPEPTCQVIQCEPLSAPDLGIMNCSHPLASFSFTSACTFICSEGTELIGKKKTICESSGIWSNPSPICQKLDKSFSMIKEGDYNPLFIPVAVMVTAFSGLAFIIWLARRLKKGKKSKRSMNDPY
Outline: (§1)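 Competition against binding of the sLeX pentasaccharide ceramide ligand to purified selectin-Ig. The fusions carry the lectin, EGF and two complement regulatory repeats on the human IgG1 hinge/Fc and were expressed in COS7 (transient) or CHO (stable) cells. The P-selectin cDNA came from HUVEC mRNA and the L-selectin cDNA from Jurkat mRNA, both by RT-PCR.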

[3] = biological target: T3, P-selectin (Homo sapiens, UniProt P16109); test: Inhibitory activity against human chimeric Selectin P-Ig; outline: as §1
T3 sequence (P16109 whole entry): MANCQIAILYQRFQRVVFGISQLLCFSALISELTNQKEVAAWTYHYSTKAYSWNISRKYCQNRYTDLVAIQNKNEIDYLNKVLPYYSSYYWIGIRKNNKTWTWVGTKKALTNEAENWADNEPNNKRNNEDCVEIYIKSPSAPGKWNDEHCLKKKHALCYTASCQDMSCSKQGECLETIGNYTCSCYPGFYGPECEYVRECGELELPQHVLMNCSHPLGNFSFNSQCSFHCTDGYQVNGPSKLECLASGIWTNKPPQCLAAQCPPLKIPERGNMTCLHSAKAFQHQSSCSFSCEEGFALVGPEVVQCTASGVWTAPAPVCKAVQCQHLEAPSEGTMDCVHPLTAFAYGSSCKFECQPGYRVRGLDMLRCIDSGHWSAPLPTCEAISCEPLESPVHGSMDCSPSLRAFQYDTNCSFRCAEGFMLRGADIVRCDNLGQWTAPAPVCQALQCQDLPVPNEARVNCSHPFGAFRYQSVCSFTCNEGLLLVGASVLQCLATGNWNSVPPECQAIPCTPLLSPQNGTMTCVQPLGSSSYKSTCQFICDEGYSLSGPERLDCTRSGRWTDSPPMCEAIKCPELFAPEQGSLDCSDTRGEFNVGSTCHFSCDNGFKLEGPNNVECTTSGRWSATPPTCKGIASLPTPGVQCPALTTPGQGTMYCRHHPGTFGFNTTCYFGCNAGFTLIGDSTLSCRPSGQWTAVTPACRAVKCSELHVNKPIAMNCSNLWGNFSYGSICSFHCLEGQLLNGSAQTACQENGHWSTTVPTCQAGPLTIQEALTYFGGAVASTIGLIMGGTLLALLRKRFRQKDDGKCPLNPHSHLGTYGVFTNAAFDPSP

Compound	IC50 [1]	IC50 [2]	IC50 [3]
CC(=O)N[C@H]1[C@H]([C@H](O)[C@H](O)CO)O[C@@](O[C@@H]2[C@H](O)[C@@H](O)[C@H](O[C@H]3[C@H](O[C@@H]4O[C@@H](C)[C@@H](O)[C@@H](O)[C@@H]4O)[C@@H](O)CO[C@@H]3CO)O[C@@H]2O)(C(=O)O)C[C@@H]1O	240 µM	220 µM	> 1000 µM
C[C@@H]1O[C@@H](O[C@@H]2CCO[C@H](CO)[C@H]2O[C@@H]2O[C@H](CO)[C@H](O)[C@H](OP(=O)(O)O)[C@H]2O)[C@@H](O)[C@H](O)[C@@H]1O	> 1000 µM	420 µM	> 1000 µM
C[C@@H]1O[C@@H](O[C@@H]2CCO[C@H](CO)[C@H]2O[C@@H]2O[C@H](CO)[C@H](O)[C@H](OS(=O)(=O)O)[C@H]2O)[C@@H](O)[C@H](O)[C@@H]1O	> 1000 µM	> 1000 µM	560 µM
CC(=O)N[C@H]1[C@H]([C@H](O)[C@H](O)CO)O[C@@](O[C@H]2[C@@H](O)[C@@H](CO)O[C@@H](O[C@@H]([C@H](O[C@@H]3O[C@@H](C)[C@@H](O)[C@@H](O)[C@@H]3O)[C@H](C=O)NC(C)=O)[C@H](O)CO)[C@@H]2O)(C(=O)O)C[C@@H]1O [SIALYL LEWIS X]	600 µM	> 1000 µM	> 1000 µM

Further lines, results first:

IC50 [1]	IC50 [2]	IC50 [3]	Compound
> 1000 µM	> 1000 µM	> 1000 µM	CC(=O)N[C@H]1CO[C@H](CO)[C@@H](O[C@@H]2O[C@H](CO)[C@H](O)[C@H](OS(=O)(=O)O)[C@H]2O)[C@@H]1O[C@@H]1O[C@@H](C)[C@@H](O)[C@@H](O)[C@@H]1O
> 1000 µM	> 1000 µM	670 µM	C[C@@H]1O[C@@H](O[C@H]2[C@H](O[C@@H]3O[C@H](CO)[C@H](O)[C@H](OS(=O)(=O)O)[C@H]3O)[C@@H](CO)OC[C@@H]2O)[C@@H](O)[C@H](O)[C@@H]1O
